# “And” between values parts separate entries of the source, which are not always exact repeats. Equal values may be shown once.
# How the values were obtained:
# Rattus norvegicus [1] = assay: The antiulcer activity against stress-induced ulcer in rats by 30 mg/kg peroral administration.; format: functional; conditions: route oral
# Method in brief: (§1)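 Rats, 190-210 g, fasted 17 h with water allowed. Compound given orally 10 min before stress, 0.5 mL/100 g. Restrained in stress cage and immersed in 23 ± 1 °C water for 7 h without food or water. CO2 kill, stomach opened along greater curvature, total glandular ulcer length (mm) measured. % inhibition = (control − treated)/control × 100. Student's t test.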
# [2] = molecular target: T1, Muscarinic acetylcholine receptor (Rattus norvegicus) (UniProt P08482+P08483+P08485+P08911+P10980); assay: Percentage inhibition for Muscarinic acetylcholine receptor at concentration 10 e-5M
# Method in brief: (§2)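 Rat striatum homogenized in 10 vol distilled water, diluted to 200 vol of wet tissue weight with 50 mM Na-K phosphate buffer pH 7.4 (1 mL ≈ 5 mg wet tissue). [3H]quinuclidinyl benzilate (final 1.26 nM) plus drug in 10% ethanol, 37 °C for 60 min. Nonspecific binding defined with dexetimide (final 1 μM). Rapid GF/B filtration, three ice-cold buffer rinses, liquid scintillation counting.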
# Rattus norvegicus [3] = assay: Inhibition of stress-induced ulcer formation in rats by 10 mg/kg p.o. administration.; format: functional; conditions: for inhibition in vivo at 10 mg/kg: Rattus norvegicus; for Inhibition: 10 mg/kg; method in brief: as §1
# [4] = molecular target: Muscarinic acetylcholine receptor; assay: Binding affinity was measured for Muscarinic acetylcholine receptor; format: protein assay; method in brief: as §2
# [5] = molecular target: T1, Muscarinic acetylcholine receptor (Rattus norvegicus); assay: Percentage inhibition for Muscarinic acetylcholine receptor at concentration 10 e-6M; format: protein assay; method in brief: as §2
# [6] = molecular target: T1, Muscarinic acetylcholine receptor (Rattus norvegicus); assay: Percentage inhibition […] concentration 10 e-5M; format: protein assay
Compound,inhibition in vivo at 30 mg/kg (Rattus norvegicus [1]) [%],inhibition in vivo at 10 mg/kg (Rattus norvegicus [3]; po) [%],also measured
CCN(CC)CCN(CC)C1c2ccccc2OCc2ncccc21 (stereo not given),33,–,inhibition [2]: 15%
CCN(CC)CCNC1c2ccccc2Oc2ncccc21 (stereo not given),< 60,18,–
c1ccc2c(c1)OCc1ncccc1C2NCCN1CCOCC1 (stereo not given),73,7,–
"CCN(CC)CCNC1c2ccccc2OCc2ncccc21 (single isomer, unassigned) [listing 1 of 2 here]",–,–,Ki [4]: 1100 nM; Inhibition (Rattus norvegicus [3]; route oral): <55%
O=C(Cn1ccnc1)NC1c2ccccc2OCc2ncccc21 (stereo not given),12,6,–
CCN(CC)CCNC1c2cccnc2COc2c(C)cccc21 (stereo not given),< 48,< 36,–
c1ccc2c(c1)OCc1ncccc1C2NC1CN2CCC1CC2 (stereo not given),36,–,–
CC1CC[C@H](C)N1CCNC1c2ccccc2OCc2ncccc21 (stereo not given in full),69,64,–
CCN(CC)CCN(C(C)=O)C1c2ccccc2OCc2ncccc21 (stereo not given),0,–,–
CN1CCN(CC(=O)NC2c3ccccc3OCc3ncccc32)CC1 (stereo not given),< 56,31,inhibition [5]: 3%
CCN(CC)CCCNC1c2ccccc2OCc2ncccc21 (stereo not given),55,34,–
CN(C)CCNC1c2ccccc2OCc2ncccc21 (stereo not given),85,24,–
CCN(CC)CC(C)NC1c2ccccc2OCc2ncccc21 (stereo not given),62,–,–
NCCNC1c2ccccc2OCc2ncccc21 (stereo not given),19,–,–
CCN(CC)CC(=O)NC1c2ccccc2OCc2ncccc21 (stereo not given),16,10,–
CCN(CC)CCNC1c2cc(C)ccc2OCc2ncccc21 (stereo not given),40,–,–
CCNCCNC1c2ccccc2OCc2ncccc21 (stereo not given),< 55,–,–
CCN(CC)CCNC1c2cc(F)ccc2OCc2ncccc21 (stereo not given),< 87,< 53,–

Compound,inhibition in vivo at 30 mg/kg (Rattus norvegicus [1]) [%],inhibition in vivo at 10 mg/kg (Rattus norvegicus [3]; po) [%],also measured
c1ccc2c(c1)OCc1ncccc1C2NCCN1CCCCC1 (stereo not given),52,–,–
CN1CCN(C2c3ccccc3OCc3ncccc32)CC1 (stereo not given),76,–,inhibition in vivo at 10 mg/kg (Rattus norvegicus [3]; route oral): 28%
CCN(CC)CCNC1c2ccccc2OCc2ncccc21 (stereo in doubt; 11),85,–,Ki [4]: 1600 nM; Inhibition (Rattus norvegicus [3]; route oral): 65% and 57%
CC(C)N(CC(=O)NC1c2ccccc2OCc2ncccc21)C(C)C (stereo not given),< 45,17,inhibition [6]: 12%
"CCN(CC)CCNC1c2ccccc2OCc2ncccc21 (single isomer, unassigned; (+))",–,< 63,Ki [4]: 3000 nM
Cc1ccc2c(c1)C(N1CCN(C)CC1)c1cccnc1CO2 (stereo not given),7,–,–
CC1CCCC(C)N1CCNC1c2ccccc2OCc2ncccc21 (stereo not given),< 64,–,inhibition [5]: 3%
c1cncc(NC2c3ccccc3OCc3ncccc32)c1 (stereo not given),15,–,–
CN1CCN(CC(=O)N2c3ccccc3C(=O)Nc3cccnc32)CC1 [PIRENZEPINE],< 86,< 67,–
CCN(CC)CCNC1c2ccccc2SCc2ncccc21 (stereo not given),19,–,–
CCN1CCCC(NC2c3ccccc3OCc3ncccc32)C1 (stereo not given),67,–,–
CCN(CC)CCNC1c2cc(Cl)ccc2OCc2ncccc21 (stereo not given),30,–,–
CC(C)N(CCNC1c2ccccc2OCc2ncccc21)C(C)C (stereo not given),88,61,–
"CCN(CC)CCNC1c2ccccc2OCc2ncccc21 (single isomer, unassigned) [listing 2 of 2 here]",–,–,inhibition [2]: 38%
CN/C(=N\CCSCc1nc[nH]c1C)NC#N [CIMETIDINE],< 39,–,inhibition in vivo at 10 mg/kg (Rattus norvegicus [3]; route oral): 33%
c1ccc2c(c1)OCc1ncccc1C2NCCN1CCCC1 (stereo not given),72,68,–
CC1CCC(C)N1CCNC1c2ccccc2OCc2ncccc21 (stereo not given),94,67,–
